Laboratory results from ChEMBL document CHEMBL2396536, “Curcuminoids block TGF-β signaling in human breast cancer cells and limit osteolysis in a murine model of breast cancer bone metastasis” (J Nat Prod, 2013).
The source made the active and inactive calls. The rule behind the calls is not given here.

Experiments:
Mus musculus [1] = assay: Effect on orthotopic tumor mass in human MDA-MB-231 cells xenografted athymic nude mouse mammary fat pad at 25 to 50 mg/kg, ip administered every other day for 3 weeks
Mus musculus [2] = assay: Toxicity in human MDA-MB-231 cells xenografted athymic nude mouse left cardiac ventricle assessed as effect on hematocrit at 25 mg/kg, ip administered every other day for 3 weeks (reference value: 30.2 +/- 1.5%); type: organism-based, Heart; set-up: dose 25 mg/kg, route intraperitoneal; settings: in vivo, 504 h
MDA-MB-231 [3] = assay: Inhibition of osteolytic bone metastases in human MDA-MB-231 cells xenografted in athymic nude mouse left cardiac ventricle assessed as effect on tumor burden at 25 to 50 mg/kg, ip administered every other day for 3 weeks by histological analysis; type: functional, organism-based; settings: Heart left ventricle
Outline: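 Intracardiac MDA-MB-231 model in female nude mice, dosed ip every other day for 21 days, n = 11/group. Hindlimbs harvested day 21, formalin-fixed and EDTA-decalcified. Tumor area measured blinded on mid-sagittal 5 μm H&E sections of tibiae and femora at 10x magnification.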

Mus musculus [4] = assay: Toxicity in human MDA-MB-231 cells xenografted athymic nude mouse left cardiac ventricle assessed as effect on alanine aminotransferase at 50 mg/kg, ip administered every other day for 3 weeks (reference value: 7.04 +/- 2.2 U/L); type: organism-based, Heart; set-up: dose 50 mg/kg, route intraperitoneal; settings: in vivo, 504 h
Mus musculus [5] = assay: Toxicity in human MDA-MB-231 cells xenografted athymic nude mouse left cardiac ventricle assessed as effect on platelets at 25 mg/kg, ip administered every other day for 3 weeks (reference value: 513 +/- 54 K/uL); type: organism-based, Heart; set-up: dose 25 mg/kg, route intraperitoneal; settings: in vivo, 504 h
Mus musculus [6] = assay: Toxicity in human MDA-MB-231 cells xenografted athymic nude mouse left cardiac ventricle assessed as effect on alanine aminotransferase at 25 mg/kg, ip administered every other day for 3 weeks (reference value: 7.04 +/- 2.2 U/L); type: organism-based, Heart; set-up: dose 25 mg/kg, route intraperitoneal; settings: in vivo, 504 h
MDA-MB-231 [7] = assay: Inhibition of osteolytic bone metastases in human MDA-MB-231 cells xenografted in athymic nude mouse left cardiac ventricle assessed as reduction in lytic bone lesion area at 25 to 50 mg/kg, ip administered every other day for 3 weeks measured on day 21 relative to control; type: functional, Heart left ventricle; settings: dose mg/kg 25-50; route intraperitoneal
Outline: (§1)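 Four-week female athymic nude mice inoculated with 1 × 10^5 MDA-MB-231 cells in 0.1 mL PBS into the left cardiac ventricle. Dosed ip at 25 or 50 mg/kg or vehicle every other day from day 1 for 21 days, n = 11/group. Lytic lesion area quantified on radiographs on days 12, 16 and 21. Two-way ANOVA with Bonferroni.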

MDA-MB-231 [8] = assay: Inhibition of osteolytic bone metastases in human MDA-MB-231 cells xenografted in athymic nude mouse left cardiac ventricle assessed as reduction of bone-tumor interface at 25 mg/kg, ip administered every other day for 3 weeks; type: functional; settings: MDA-MB-231, Heart left ventricle, 504 h, route intraperitoneal
Outline: (§2)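 Intracardiac MDA-MB-231 model in nude mice, dosed ip every other day for 21 days. Mid-sagittal tibia and femur sections TRAP-stained. TRAP+ multinucleated (>3 nuclei) cells counted at 40x along the tumor-bone interface. Expressed as osteoclasts per mm of interface.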

MDA-MB-231 [9] = assay: Inhibition of TGF-beta-induced Ets-1 expression in human MDA-MB-231 cells treated 12 hrs before TGF-beta challenge measured after 1 hr by Western blotting
Mus musculus [10] = assay: Toxicity in human MDA-MB-231 cells xenografted athymic nude mouse left cardiac ventricle assessed as effect on hematocrit at 50 mg/kg, ip administered every other day for 3 weeks (reference value: 30.2 +/- 1.5%); type: organism-based, Heart; set-up: dose 50 mg/kg, route intraperitoneal; settings: in vivo, 504 h
Mus musculus [11] = assay: Toxicity in human MDA-MB-231 cells xenografted athymic nude mouse left cardiac ventricle assessed as effect on liver weight at 25 mg/kg, ip administered every other day for 3 weeks (reference value: 1 +/- 0.10 gram); type: organism-based, Heart; set-up: dose 25 mg/kg, route intraperitoneal; settings: in vivo, 504 h
[12] = target: Mothers against decapentaplegic homolog 2 (Homo sapiens) (UniProt Q15796); assay: Inhibition of TGF-beta-induced Smad2 phosphorylation in human MDA-MB-231 cells treated 12 hrs before TGF-beta challenge measured after 1 hr by Western blotting; type: cell-based
Outline: (§3)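 Subconfluent MDA-MB-231 pre-treated 12 h with compound (80 μM), then TGF-β (5 ng/mL) for 1 h. RIPA whole-cell lysates (18 μg) run on SDS-PAGE and transferred to PVDF. Probed with rabbit anti-phospho-Smad2, phospho-Smad3, phospho-p38 or Ets-1 (1:1000, overnight, 4 °C). β-actin used as loading control. Chemiluminescent detection; three independent experiments.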

[13] = target: MAP kinase p38 (Homo sapiens) (UniProt O15264+Q15759+Q16539+P53778); assay: Inhibition of TGF-beta-induced p38 phosphorylation in human MDA-MB-231 cells treated 12 hrs before TGF-beta challenge measured after 1 hr by Western blotting; type: cell-based
Outline: as §3

MDA-MB-231 [14] = assay: Inhibition of TGF-beta-induced PTHrP secretion in human MDA-MB-231 cells treated 4 hrs before TGF-beta challenge measured after 24 hrs by radioimmunoassay; type: functional, cell-based
Outline: (§4)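 MDA-MB-231 plated at 5 × 10^4 cells/cm2 and held overnight in DMEM with 10% FBS. Pre-treated 4 h with compound (0.1–100 μM in methods; 0.1–300 μM in legend) in 2% FBS, then recombinant human TGF-β1 (5 ng/mL) or medium alone for 24 h. PTHrP measured in conditioned media by radioimmunoassay, n = 4 wells/group. IC50 from four-parameter logistic fit.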

Mus musculus [15] = assay: Toxicity in human MDA-MB-231 cells xenografted athymic nude mouse left cardiac ventricle assessed as effect on spleen weight at 25 mg/kg, ip administered every other day for 3 weeks (reference value: 0.134 +/- 0.02 gram); type: organism-based; set-up: dose 25 mg/kg, route intraperitoneal; settings: in vivo, 504 h
MDA-MB-231 [16] = assay: Inhibition of osteolytic bone metastases in human MDA-MB-231 cells xenografted in athymic nude mouse left cardiac ventricle assessed as improvement in body weight at 25 to 50 mg/kg, ip administered every other day for 3 weeks measured on day 16 relative to vehicle-treated control; type: functional, organism-based; settings: Heart left ventricle
Mus musculus [17] = assay: Toxicity in human MDA-MB-231 cells xenografted athymic nude mouse left cardiac ventricle assessed as effect on liver weight at 50 mg/kg, ip administered every other day for 3 weeks (reference value: 1 +/- 0.10 gram); type: organism-based, Heart; set-up: dose 50 mg/kg, route intraperitoneal; settings: in vivo, 504 h
MDA-MB-231 [18] = assay: Inhibition of osteolytic bone metastases in human MDA-MB-231 cells xenografted in athymic nude mouse left cardiac ventricle assessed as reduction in lytic bone lesion area at 25 to 50 mg/kg, ip administered every other day for 3 weeks measured on day 16 relative to control; type: functional, Heart left ventricle; settings: dose mg/kg 25-50; route intraperitoneal
Outline: as §1

[19] = target: Mothers against decapentaplegic homolog 3 (Homo sapiens) (UniProt P84022); assay: Inhibition of TGF-beta-induced Smad3 phosphorylation in human MDA-MB-231 cells treated 12 hrs before TGF-beta challenge measured after 1 hr by Western blotting; type: cell-based
Outline: as §3

Mus musculus [20] = assay: Toxicity in human MDA-MB-231 cells xenografted athymic nude mouse left cardiac ventricle assessed as effect on white blood cells at 25 mg/kg, ip administered every other day for 3 weeks (reference value: 5.84 +/- 1.3 K/uL); settings: in vivo, 504 h
MDA-MB-231 [21] = assay: Inhibition of osteolytic bone metastases in human MDA-MB-231 cells xenografted in athymic nude mouse left cardiac ventricle assessed as reduction of bone-tumor interface at 50 mg/kg, ip administered every other day for 3 weeks; type: functional; settings: MDA-MB-231, Heart left ventricle, 504 h, route intraperitoneal
Outline: as §2

Mus musculus [22] = assay: Toxicity in human MDA-MB-231 cells xenografted athymic nude mouse left cardiac ventricle assessed as effect on bone-forming osteoblast cell at 25 to 50 mg/kg, ip administered every other day for 3 weeks; type: organism-based, Heart; set-up: dose 25-50 mg/kg, route intraperitoneal; settings: in vivo, 504 h
Mus musculus [23] = assay: Toxicity in human MDA-MB-231 cells xenografted athymic nude mouse left cardiac ventricle assessed as effect on white blood cells at 50 mg/kg, ip administered every other day for 3 weeks (reference value: 5.84 +/- 1.3 K/uL); settings: in vivo, 504 h
MDA-MB-231 [24] = assay: Cytotoxicity against human MDA-MB-231 cells assessed as cell viability by MTT assay; type: cell-based
Outline: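 MDA-MB-231 plated at 5 × 10^4 cells/cm2 and held overnight in DMEM with 10% FBS at 37°C and 5% CO2. Pre-incubated 4 h with compound in 2% FBS DMEM, then medium refreshed with TGF-β1 (5 ng/mL) for 24 h. Cell number read by MTT reduction.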

MDA-MB-231 [25] = assay: Inhibition of osteolytic bone metastases in human MDA-MB-231 cells xenografted in athymic nude mouse left cardiac ventricle assessed as reduction of bone lysis at 25 to 50 mg/kg, ip administered every other day for 3 weeks measured on day 21; type: functional, Heart left ventricle; settings: dose mg/kg 25-50; route intraperitoneal
Outline: as §1

Mus musculus [26] = assay: Toxicity in human MDA-MB-231 cells xenografted athymic nude mouse left cardiac ventricle assessed as effect on spleen weight at 50 mg/kg, ip administered every other day for 3 weeks (reference value: 0.134 +/- 0.02 gram); type: organism-based; set-up: dose 50 mg/kg, route intraperitoneal; settings: in vivo, 504 h
MDA-MB-231 [27] = assay: Inhibition of TGF-beta-induced PTHrP secretion in human MDA-MB-231 cells at 100 uM treated 4 hrs before TGF-beta challenge measured after 24 hrs by radioimmunoassay; type: functional, cell-based
Outline: as §4

Mus musculus [28] = assay: Toxicity in human MDA-MB-231 cells xenografted athymic nude mouse left cardiac ventricle assessed as effect on platelets at 50 mg/kg, ip administered every other day for 3 weeks (reference value: 513 +/- 54 K/uL); type: organism-based, Heart; set-up: dose 50 mg/kg, route intraperitoneal; settings: in vivo, 504 h
MDA-MB-231 [29] = assay: Inhibition of osteolytic bone metastases in human MDA-MB-231 cells xenografted in athymic nude mouse left cardiac ventricle assessed as improvement in host survival at 25 to 50 mg/kg, ip administered every other day for 3 weeks measured on day 16 relative to vehicle-treated control; type: functional, organism-based; settings: Heart left ventricle
Outline: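 Intracardiac MDA-MB-231 nude mice (n = 11/group) dosed ip every other day for 3 weeks. Survival shown by Kaplan–Meier and analyzed by logrank test with post-hoc logrank test for trend.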

Mothers against decapentaplegic homolog 2 (Homo sapiens), sequence (Q15796 whole entry): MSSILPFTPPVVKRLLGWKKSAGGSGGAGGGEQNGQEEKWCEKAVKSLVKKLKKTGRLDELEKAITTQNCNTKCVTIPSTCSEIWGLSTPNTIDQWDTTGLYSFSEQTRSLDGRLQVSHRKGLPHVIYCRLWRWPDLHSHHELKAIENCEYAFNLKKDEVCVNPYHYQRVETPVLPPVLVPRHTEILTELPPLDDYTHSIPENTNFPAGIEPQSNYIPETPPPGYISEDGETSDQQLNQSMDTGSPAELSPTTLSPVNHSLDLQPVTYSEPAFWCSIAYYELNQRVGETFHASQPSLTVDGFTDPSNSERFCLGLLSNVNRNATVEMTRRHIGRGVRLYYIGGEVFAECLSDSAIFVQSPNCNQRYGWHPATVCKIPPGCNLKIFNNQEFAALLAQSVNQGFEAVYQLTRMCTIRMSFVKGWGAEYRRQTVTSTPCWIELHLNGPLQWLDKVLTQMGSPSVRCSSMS
Mothers against decapentaplegic homolog 3 (Homo sapiens), sequence (P84022 2-425 limits assumed): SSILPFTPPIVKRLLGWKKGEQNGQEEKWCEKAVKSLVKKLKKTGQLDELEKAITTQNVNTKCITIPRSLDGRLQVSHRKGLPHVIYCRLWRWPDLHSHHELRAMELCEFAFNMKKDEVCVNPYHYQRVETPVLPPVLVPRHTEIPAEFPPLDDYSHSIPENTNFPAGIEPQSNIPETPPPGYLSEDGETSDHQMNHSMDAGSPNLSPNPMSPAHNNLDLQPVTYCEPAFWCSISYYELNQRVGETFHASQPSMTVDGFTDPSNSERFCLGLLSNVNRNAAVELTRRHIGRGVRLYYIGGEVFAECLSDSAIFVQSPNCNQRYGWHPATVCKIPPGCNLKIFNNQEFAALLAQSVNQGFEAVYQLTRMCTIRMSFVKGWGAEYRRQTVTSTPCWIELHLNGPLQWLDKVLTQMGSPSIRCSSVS

Compound: O=C(/C=C/c1ccc(O)cc1)CC(=O)/C=C/c1ccc(O)cc1 [BISDEMETHOXYCURCUMIN]
- Activity (Mus musculus [1]): inactive
- Activity (Mus musculus [2]): 30.6%
- inhibition (MDA-MB-231 [3]): inactive
- Activity (Mus musculus [4]): 5.02 U/L
- Activity (Mus musculus [5]): 485 K/uL
- Activity (Mus musculus [6]): 7.13 U/L
- inhibition (INH) (MDA-MB-231 [7]): 57%
- inhibition in vivo at 25 mg/kg (MDA-MB-231 [8]): 53%
- inhibition (MDA-MB-231 [9]): Active
- Activity (Mus musculus [10]): 31.1%
- Activity (Mus musculus [11]): 0.987 g
- inhibition [12]: Active
- inhibition [13]: inactive
- IC50 (MDA-MB-231 [14]): 24 µM
- inhibition (MDA-MB-231 [14]): Dose-dependent effect
- minimal effective concentration (MDA-MB-231 [14]; read-out: MEC): 13 µM
- Activity (Mus musculus [15]): 0.129 g
- Activity (MDA-MB-231 [16]): Active
- Activity (Mus musculus [17]): 1.1 g
- inhibition (INH) (MDA-MB-231 [18]): 51%
- inhibition [19]: Active
- Activity (Mus musculus [20]): 4.69 K/uL
- inhibition in vivo at 50 mg/kg (MDA-MB-231 [21]): 48%
- Activity (Mus musculus [22]): Non-toxic
- Activity (Mus musculus [23]): 6.83 K/uL
- MTC (MDA-MB-231 [24]): 82 µM
- inhibition (INH) (MDA-MB-231 [25]): >50%
- Activity (Mus musculus [26]): 0.139 g
- inhibition (MDA-MB-231 [27]): Active
- Activity (Mus musculus [28]): 589 K/uL
- Activity (MDA-MB-231 [29]): Active
